≈ marks a conversion by molar mass, not a printed value.
Legend:
[1] = Antifungal activity against Penicillium funiculosum ATCC 36839 after 72 hrs by microdilution technique; assay type: functional; conditions: Talaromyces pinophilus, ATCC 36839, 72 h
In short: (§1)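 Spores were washed off malt agar with 0.85% saline containing 0.1% Tween 80 and adjusted to about 1.0×10^5 per well. Compounds in 5% DMSO were serially diluted (0.001-1.0 mg/ml) in malt broth with inoculum. Plates were shaken at 160 rpm for 72 h at 28 °C. MIC is the lowest concentration without visible growth under a binocular microscope. Three independent experiments in duplicate.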

Bacillus cereus [2] = experiment: Bactericidal activity against Bacillus cereus clinical isolate incubated for 24 hrs followed by re-plating on tryptic soy broth; assay type: functional
In short: (§2)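 Bacteria were grown in tryptic soy broth, 1.0×10^4 CFU per well, with compounds in 5% DMSO at 0.001-1.0 mg/ml for 24 h at 37 °C. Then 10 µL was subcultured into fresh TSB. MBC is the lowest concentration showing no growth after subculture, taken as 99.5% kill of the original inoculum. Duplicates, repeated three times.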

Aspergillus fumigatus [3] = experiment: Antifungal activity against Aspergillus fumigatus ATCC 1022 after 72 hrs by microdilution technique; assay type: functional; conditions: ATCC 1022, 72 h; in short: as §1
Aspergillus versicolor [4] = experiment: Fungicidal activity against Aspergillus versicolor ATCC 11730 incubated for 72 hrs followed by sub-culturing on broth malt medium and measured after 72 hrs; assay type: functional; conditions: ATCC 11730, 72 h
In short: (§3)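 After 72 h exposure in malt broth, 2 µL from test wells was subcultured into wells holding 100 µL broth and incubated a further 72 h at 28 °C. MFC is the lowest concentration with no visible growth, taken as 99.5% kill of the original inoculum. Three independent experiments in duplicate.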

Pseudomonas aeruginosa [5] = experiment: Bactericidal activity against Pseudomonas aeruginosa ATCC 27853 incubated for 24 hrs followed by re-plating on tryptic soy broth; assay type: functional; conditions: ATCC 27853, 24 h; in short: as §2
Aspergillus fumigatus [6] = experiment: Fungicidal activity against Aspergillus fumigatus ATCC 1022 incubated for 72 hrs followed by sub-culturing on broth malt medium and measured after 72 hrs; assay type: functional; conditions: ATCC 1022, 72 h; in short: as §3
Penicillium cyclopium [7] = experiment: Antifungal activity against Penicillium verrucosum var. cyclopium food isolate after 72 hrs by microdilution technique; assay type: functional; in short: as §1
Aspergillus niger [8] = experiment: Fungicidal activity against Aspergillus niger ATCC 6275 incubated for 72 hrs followed by sub-culturing on broth malt medium and measured after 72 hrs; assay type: functional; conditions: ATCC 6275, 72 h; in short: as §3
Staphylococcus aureus [9] = experiment: Bactericidal activity against Staphylococcus aureus ATCC 6538 incubated for 24 hrs followed by re-plating on tryptic soy broth; assay type: functional; conditions: ATCC 6538, 24 h; in short: as §2
Salmonella typhimurium [10] = experiment: Bactericidal activity against Salmonella typhimurium ATCC 13311 incubated for 24 hrs followed by re-plating on tryptic soy broth; assay type: functional, Salmonella enterica subsp. enterica serovar Typhimurium; conditions: Salmonella enterica, ATCC 13311, 24 h; in short: as §2
Staphylococcus aureus [11] = experiment: Antibacterial activity against Staphylococcus aureus ATCC 6538 after 24 hrs by iodonitrotetrazolium chloride dye based microdilution method; assay type: functional; conditions: ATCC 6538, 24 h
In short: (§4)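 Fresh overnight cultures adjusted spectrophotometrically to 1×10^5 CFU/mL, giving 1.0×10^4 CFU per well in tryptic soy broth. Compounds were dissolved in 5% DMSO and tested at 0.001-1.0 mg/ml by serial dilution; 5% DMSO was the negative control. After 24 h at 37 °C, 0.2 mg/mL INT solution was added for 30 min at 37 °C and OD read at 655 nm. MIC is the lowest concentration giving significant growth inhibition versus the positive control. Duplicates, repeated three times.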

[12] = Fungicidal activity against Penicillium funiculosum ATCC 36839 incubated for 72 hrs followed by sub-culturing on broth malt medium and measured after 72 hrs; assay type: functional; conditions: Talaromyces pinophilus, ATCC 36839, 72 h; in short: as §3
Trichoderma viride [13] = experiment: Antifungal activity against Trichoderma viride IAM 5061 after 72 hrs by microdilution technique; assay type: functional; conditions: IAM 5061, 72 h; in short: as §1
Pseudomonas aeruginosa [14] = experiment: Antibacterial activity against Pseudomonas aeruginosa ATCC 27853 after 24 hrs by iodonitrotetrazolium chloride dye based microdilution method; assay type: functional; conditions: ATCC 27853, 24 h; in short: as §4
Listeria monocytogenes [15] = experiment: Bactericidal activity against Listeria monocytogenes NCTC 7973 incubated for 24 hrs followed by re-plating on tryptic soy broth; assay type: functional; conditions: NCTC 7973, 24 h; in short: as §2
Aspergillus ochraceus [16] = experiment: Antifungal activity against Aspergillus ochraceus ATCC 12066 after 72 hrs by microdilution technique; assay type: functional; conditions: ATCC 12066, 72 h; in short: as §1
Trichoderma viride [17] = experiment: Fungicidal activity against Trichoderma viride IAM 5061 incubated for 72 hrs followed by sub-culturing on broth malt medium and measured after 72 hrs; assay type: functional; conditions: IAM 5061, 72 h; in short: as §3
Bacillus cereus [18] = experiment: Antibacterial activity against Bacillus cereus clinical isolate after 24 hrs by iodonitrotetrazolium chloride dye based microdilution assay; assay type: functional; in short: as §4
Enterobacter cloacae [19] = experiment: Bactericidal activity against Enterobacter cloacae incubated for 24 hrs followed by re-plating on tryptic soy broth; assay type: functional; in short: as §2
Escherichia coli [20] = experiment: Antibacterial activity against Escherichia coli ATCC 35210 after 24 hrs by iodonitrotetrazolium chloride dye based microdilution method; assay type: functional; conditions: ATCC 35210, 24 h; in short: as §4
Micrococcus flavus [21] = experiment: Bactericidal activity against Micrococcus flavus ATCC 10240 incubated for 24 hrs followed by re-plating on tryptic soy broth; assay type: functional; conditions: ATCC 10240, 24 h; in short: as §2
Escherichia coli [22] = experiment: Bactericidal activity against Escherichia coli ATCC 35210 incubated for 24 hrs followed by re-plating on tryptic soy broth; assay type: functional; conditions: ATCC 35210, 24 h; in short: as §2
Micrococcus flavus [23] = experiment: Antibacterial activity against Micrococcus flavus ATCC 10240 after 24 hrs by iodonitrotetrazolium chloride dye based microdilution method; assay type: functional; conditions: ATCC 10240, 24 h; in short: as §4
Penicillium ochrochloron [24] = experiment: Antifungal activity against Penicillium ochrochloron ATCC 9112 after 72 hrs by microdilution technique; assay type: functional; conditions: ATCC 9112, 72 h; in short: as §1
Salmonella typhimurium [25] = experiment: Antibacterial activity against Salmonella typhimurium ATCC 13311 after 24 hrs by iodonitrotetrazolium chloride dye based microdilution method; assay type: functional, Salmonella enterica subsp. enterica serovar Typhimurium; conditions: Salmonella enterica, ATCC 13311, 24 h; in short: as §4
Aspergillus versicolor [26] = experiment: Antifungal activity against Aspergillus versicolor ATCC 11730 after 72 hrs by microdilution method; assay type: functional; conditions: ATCC 11730, 72 h; in short: as §1
Aspergillus niger [27] = experiment: Antifungal activity against Aspergillus niger ATCC 6275 after 72 hrs by microdilution technique; assay type: functional; conditions: ATCC 6275, 72 h; in short: as §1
Enterobacter cloacae [28] = experiment: Antibacterial activity against Enterobacter cloacae clinical isolate after 24 hrs by iodonitrotetrazolium chloride dye based microdilution method; assay type: functional; in short: as §4
Penicillium cyclopium [29] = experiment: Fungicidal activity against Penicillium verrucosum var. cyclopium food isolate incubated for 72 hrs followed by sub-culturing on broth malt medium and measured after 72 hrs; assay type: functional; in short: as §3
Listeria monocytogenes [30] = experiment: Antibacterial activity against Listeria monocytogenes NCTC 7973 after 24 hrs by iodonitrotetrazolium chloride dye based microdilution method; assay type: functional; conditions: NCTC 7973, 24 h; in short: as §4
Penicillium ochrochloron [31] = experiment: Fungicidal activity against Penicillium ochrochloron ATCC 9112 incubated for 72 hrs followed by sub-culturing on broth malt medium and measured after 72 hrs; assay type: functional; conditions: ATCC 9112, 72 h; in short: as §3
Aspergillus ochraceus [32] = experiment: Fungicidal activity against Aspergillus ochraceus ATCC 12066 incubated for 72 hrs followed by sub-culturing on broth malt medium and measured after 72 hrs; assay type: functional; conditions: ATCC 12066, 72 h; in short: as §3

Cc1ccc2c(c1)-c1c(ssc1=S)C(C)(C)N2C(=O)CSc1nn(-c2ccccc2)c(=S)s1 showed an MIC [1] of 2.75 ×10⁻² mM, an MBC (Bacillus cereus [2]) of 55 µM (≈ 30 µg/mL) and an MIC (Aspergillus fumigatus [3]) of 8.24 ×10⁻² mM. It also gave an MFC (Aspergillus versicolor [4]) of 44 ×10⁻² mM, an MBC (Pseudomonas aeruginosa [5]) of 55 µM (≈ 30 µg/mL) and an MFC (Aspergillus fumigatus [6]) of 22 ×10⁻² mM. For the same molecule, the MIC (Penicillium cyclopium [7]) was 22 ×10⁻² mM, the MFC (Aspergillus niger [8]) was 5.5 ×10⁻² mM and the MBC (Staphylococcus aureus [9]) was 55 µM (≈ 30 µg/mL). It also gave an MBC (Salmonella typhimurium [10]) of 55 µM (≈ 30 µg/mL), an MIC (Staphylococcus aureus [11]) of 27.5 µM (≈ 15 µg/mL) and an MFC [12] of 5.5 ×10⁻² mM. It also gave an MIC (Trichoderma viride [13]) of 1.1 ×10⁻² mM, an MIC (Pseudomonas aeruginosa [14]) of 27.5 µM (≈ 15 µg/mL) and an MBC (Listeria monocytogenes [15]) of 55 µM (≈ 30 µg/mL). The MIC (Aspergillus ochraceus [16]) was 1.47 ×10⁻² mM, the MFC (Trichoderma viride [17]) was 1.47 ×10⁻² mM and the MIC (Bacillus cereus [18]) was 27.5 µM (≈ 15 µg/mL). It also gave an MBC (Enterobacter cloacae [19]) of 55 µM (≈ 30 µg/mL), an MIC (Escherichia coli [20]) of 27.5 µM (≈ 15 µg/mL) and an MBC (Micrococcus flavus [21]) of 55 µM (≈ 30 µg/mL). For the same molecule, the MBC (Escherichia coli [22]) was 55 µM (≈ 30 µg/mL), the MIC (Micrococcus flavus [23]) was 27.5 µM (≈ 15 µg/mL) and the MIC (Penicillium ochrochloron [24]) was 2.75 ×10⁻² mM. It also gave an MIC (Salmonella typhimurium [25]) of 27.5 µM (≈ 15 µg/mL), an MIC (Aspergillus versicolor [26]) of 22 ×10⁻² mM and an MIC (Aspergillus niger [27]) of 2.02 ×10⁻² mM. For the same molecule, the MIC (Enterobacter cloacae [28]) was 27.5 µM (≈ 15 µg/mL), the MFC (Penicillium cyclopium [29]) was 44 ×10⁻² mM and the MIC (Listeria monocytogenes [30]) was 27.5 µM (≈ 15 µg/mL). For the same molecule, the MFC (Penicillium ochrochloron [31]) was 5.5 ×10⁻² mM and the MFC (Aspergillus ochraceus [32]) was 2.75 ×10⁻² mM.

For CC1(C)c2ssc(=S)c2-c2ccccc2N1C(=O)CN1C(=O)CCC1=O, the MIC [1] was 11.1 ×10⁻² mM, the MBC (Bacillus cereus [2]) was 74.2 µM (≈ 30 µg/mL) and the MIC (Aspergillus fumigatus [3]) was 11.1 ×10⁻² mM. It also gave an MFC (Aspergillus versicolor [4]) of 29.7 ×10⁻² mM, an MBC (Pseudomonas aeruginosa [5]) of 74.2 µM (≈ 30 µg/mL) and an MFC (Aspergillus fumigatus [6]) of 14.8 ×10⁻² mM. It also gave an MIC (Penicillium cyclopium [7]) of 14.8 ×10⁻² mM, an MFC (Aspergillus niger [8]) of 14.8 ×10⁻² mM and an MBC (Staphylococcus aureus [9]) of 74.2 µM (≈ 30 µg/mL). It also gave an MBC (Salmonella typhimurium [10]) of 74.2 µM (≈ 30 µg/mL), an MIC (Staphylococcus aureus [11]) of 37.1 µM (≈ 15 µg/mL) and an MFC [12] of 29.7 ×10⁻² mM. The MIC (Trichoderma viride [13]) was 1.48 ×10⁻² mM, the MIC (Pseudomonas aeruginosa [14]) was 37.1 µM (≈ 15 µg/mL) and the MBC (Listeria monocytogenes [15]) was 74.2 µM (≈ 30 µg/mL). It also gave an MIC (Aspergillus ochraceus [16]) of 14.8 ×10⁻² mM, an MFC (Trichoderma viride [17]) of 1.98 ×10⁻² mM and an MIC (Bacillus cereus [18]) of 37.1 µM (≈ 15 µg/mL). It also gave an MBC (Enterobacter cloacae [19]) of 74.2 µM (≈ 30 µg/mL), an MIC (Escherichia coli [20]) of 37.1 µM (≈ 15 µg/mL) and an MBC (Micrococcus flavus [21]) of 74.2 µM (≈ 30 µg/mL). For the same molecule, the MBC (Escherichia coli [22]) was 74.2 µM (≈ 30 µg/mL), the MIC (Micrococcus flavus [23]) was 37.1 µM (≈ 15 µg/mL) and the MIC (Penicillium ochrochloron [24]) was 0.99 ×10⁻² mM. It also gave an MIC (Salmonella typhimurium [25]) of 37.1 µM (≈ 15 µg/mL), an MIC (Aspergillus versicolor [26]) of 14.8 ×10⁻² mM and an MIC (Aspergillus niger [27]) of 7.42 ×10⁻² mM. The MIC (Enterobacter cloacae [28]) was 37.1 µM (≈ 15 µg/mL), the MFC (Penicillium cyclopium [29]) was 29.7 ×10⁻² mM and the MIC (Listeria monocytogenes [30]) was 37.1 µM (≈ 15 µg/mL). For the same molecule, the MFC (Penicillium ochrochloron [31]) was 1.98 ×10⁻² mM and the MFC (Aspergillus ochraceus [32]) was 29.7 ×10⁻² mM.

Reference: ChEMBL document CHEMBL4393701, “Appendix A. dithioloquinolinethiones as new potential multitargeted antibacterial and antifungal agents: Synthesis, biological evaluation and molecular docking studies” (2019)
